Values after ≈ are worked out from the molar mass of the structure shown.
What was measured:
[1] = Prodrug conversion assessed as 5-(3-(Methyldisulfanyl)propanamido)-N-(2-((9aS)-4-oxo-2,4,9,9atetrahydro- 1H-benzo[e]cyclopropa[c]indole-2-carbonyl)-1H-indol- 5-yl)-1H-indole-2-carboxamide in cyclopropyl by HPLC analysis; type: physicochemical
[2] = Solubility of the compound in 100% buffer at pH 7 at 1.5 mg sonicated for 45 mins followed by centrifugation for 45 mins by UV/Vis spectroscopy; type: physicochemical
[3] = Solubility of the compound in 10% DMA and 90% buffer at pH 7 at 1.5 mg sonicated for 45 mins followed by centrifugation for 45 mins by UV/Vis spectroscopy; type: physicochemical
Summary of the method: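 About 1.5 mg of compound is sonicated for 45 min in pH 7.0 buffer containing 10% or 20% DMA, then centrifuged at 1400g for 45 min. Supernatant concentration is read by UV/vis at 340 nm. ε at pH 7.0 is 41500 M⁻¹ cm⁻¹ for DC1–SR₂ compounds and 34500 M⁻¹ cm⁻¹ for phosphate prodrugs.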

Ramos [4] = assay: Cytotoxicity against human Ramos cells assessed as cell survival after 72 hrs by clonogenic assay; type: functional, cell-based
Summary of the method: (§1)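 Cells were kept in RPMI 1640 with 10% heat-inactivated FBS at 37 °C and 6% CO₂. They were plated at 1000–5000 cells/well and exposed to 0–3 nM test agent for 72 h. Medium was then replaced and colonies grew for 7–10 days in total after plating. Colonies were fixed and stained with 0.2% crystal violet in 10% formalin/PBS, then counted. Surviving fraction = colonies in treated wells / colonies in control wells; IC₅₀ was taken from this.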

[5] = Cytotoxicity against human NAMALWA cells assessed as cell survival after 72 hrs by clonogenic assay; type: functional, cell-based; conditions: NAMALVA; summary of the method: as §1
HL-60 = assay: Cytotoxicity against human HL60 cells assessed as cell survival after 72 hrs by clonogenic assay; type: functional, cell-based; conditions: HL-60, 72 h; summary of the method: as §1
COLO 205 = assay: Cytotoxicity against human COLO205 cells assessed as cell survival after 72 hrs by clonogenic assay; type: functional, cell-based; conditions: COLO 205, 72 h; summary of the method: as §1
Ramos [6] = assay: Cytotoxicity against human Ramos cells assessed as cell survival after 72 hrs in presence of bovine alkaline phosphatase by clonogenic assay; type: functional, cell-based
Summary of the method: (§2)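 Clonogenic assay: cells in RPMI 1640 with 10% heat-inactivated FBS were plated at 1000–5000 cells/well. Test agent (0–3 nM) was combined with alkaline phosphatase from bovine liver, and cells were exposed for 72 h. Colonies then grew for 7–10 days after plating and were stained with 0.2% crystal violet in 10% formalin/PBS. Surviving fraction is relative to untreated control wells.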

[7] = Cytotoxicity against human NAMALWA cells assessed as cell survival after 72 hrs in presence of bovine alkaline phosphatase by clonogenic assay; type: functional, cell-based; conditions: NAMALVA; summary of the method: as §2
[8] = Prodrug activation assessed as enzyme-mediated compound dephosphorylation in presence of bovine alkaline phosphatase P8361 at pH 7.4 by HPLC; conditions: cattle, isolated protein
[9] = Prodrug activation assessed as enzyme-mediated compound dephosphorylation in presence of bovine intestinal mucosa alkaline phosphatase P7640 at pH 7.4 by HPLC; conditions: cattle, isolated protein
[10] = Prodrug activation assessed as enzyme-mediated compound dephosphorylation in presence of bovine kidney alkaline phosphatase P4653 at pH 7.4 by HPLC; conditions: cattle, isolated protein
[11] = Prodrug activation assessed as enzyme-mediated compound dephosphorylation in presence of bovine liver alkaline phosphatase P7034 at pH 7.4 by HPLC; conditions: cattle, isolated protein
[12] = Prodrug activation assessed as enzyme-mediated compound dephosphorylation in presence of calf intestine alkaline phosphatase P7923 at pH 7.4 by HPLC; conditions: cattle, isolated protein
[13] = Prodrug activation assessed as enzyme-mediated compound dephosphorylation in presence of canine intestine alkaline phosphatase P8639 at pH 7.4 by HPLC; conditions: dog, isolated protein
[14] = Prodrug activation assessed as enzyme-mediated compound dephosphorylation in presence of porcine intestine mucosa alkaline phosphatase P4002 at pH 7.4 by HPLC; conditions: pig, isolated protein
[15] = Prodrug activation assessed as enzyme-mediated compound dephosphorylation in presence of porcine kidney alkaline phosphatase P4439 at pH 7.4 by HPLC; conditions: pig, isolated protein
[16] = Prodrug activation assessed as enzyme-mediated compound dephosphorylation in presence of rabbit intestine alkaline phosphatase P2256 at pH 7.4 by HPLC; conditions: isolated protein
[17] = Prodrug activation assessed as enzyme-mediated compound dephosphorylation in presence of human placenta alkaline phosphatase from P3895 at pH 7.4 by HPLC; conditions: isolated protein
[18] = Prodrug activation assessed as enzyme-mediated compound dephosphorylation in presence of calf intestine mucosa alkaline phosphatase P79390 at pH 7.4 by HPLC; conditions: cattle, isolated protein
[19] = Solubility in water at 1.5 mg sonicated for 45 mins followed by centrifugation for 45 mins by UV/Vis spectroscopy; type: physicochemical; conditions: 0.75 h
Summary of the method: (§3)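 Solid compound (~1.5 mg) in the stated solvent was sonicated 45 min, then centrifuged at 1400g for 45 min. The supernatant concentration was read by UV/vis at 340 nm, using ε = 41500 M⁻¹ cm⁻¹ for the free phenols and 34500 M⁻¹ cm⁻¹ for the phosphate prodrugs (pH 7.0 values).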

[20] = Solubility in toluene at 1.5 mg sonicated for 45 mins followed by centrifugation for 45 mins by UV/Vis spectroscopy; type: physicochemical; conditions: 0.75 h; summary of the method: as §3
[21] = Solubility in ethyl acetate at 1.5 mg sonicated for 45 mins followed by centrifugation for 45 mins by UV/Vis spectroscopy; type: physicochemical; conditions: 0.75 h; summary of the method: as §3
[22] = Solubility in chloroform at 1.5 mg sonicated for 45 mins followed by centrifugation for 45 mins by UV/Vis spectroscopy; type: physicochemical; conditions: 0.75 h; summary of the method: as §3
[23] = Solubility in methanol at 1.5 mg sonicated for 45 mins followed by centrifugation for 45 mins by UV/Vis spectroscopy; type: physicochemical; conditions: 0.75 h; summary of the method: as §3
[24] = Solubility in water containing 5% acetone at 1.5 mg sonicated for 45 mins followed by centrifugation for 45 mins by UV/Vis spectroscopy; type: physicochemical; conditions: 0.75 h
[25] = Solubility in water containing 5% DMSO at 1.5 mg sonicated for 45 mins followed by centrifugation for 45 mins by UV/Vis spectroscopy; type: physicochemical; conditions: 0.75 h
[26] = Stability of the compound in 5 % DMA assessed as cyclopropyl ring formation incubated for 1 yr at room temperature at pH 7 by HPLC analysis; type: physicochemical; conditions: buffer, pH 7, 8766 h
Summary of the method: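 Phosphate prodrug is stored for one year at room temperature in phosphate buffer containing 5% DMA at pH ~7. Conversion to the ring-closed cyclopropyl form is monitored by HPLC.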

[27] = Prodrug activation assessed as enzyme-mediated compound dephosphorylation in presence of wheat germ acid phosphatase Sigma P3627 at pH 7.4 by HPLC; conditions: isolated protein
[28] = Prodrug conversion assessed as 1 - [ S ] - ( Ch l o r ome t h y l ) - 5 - h y d r o x y - 3 - { { 5 - [ 5 - ( 3 -methyldithiopropionyl)indol-2-yl-carbonyl amino]indole-2-yl}- carbonyl}-1,2-dihydro-3H-benz[e]indole formation in presence of bovine liver alkaline phosphatase at pH 7.4; type: physicochemical; conditions: cattle, isolated protein
[29] = Prodrug conversion assessed as 1-[S]-(Chloromethyl)-5-hydroxy-3-{{5-[5-(3-methyldithiopropionyl)indol-2-yl-carbonyl amino]indole-2-yl}- carbonyl}-1,2-dihydro-3H-benz[e]indole formation in presence of bovine kidney alkaline phosphatase at pH 7.4; type: physicochemical; conditions: cattle, isolated protein

CSSCCC(=O)Nc1ccc2[nH]c(C(=O)Nc3ccc4[nH]c(C(=O)N5C[C@@H](CCl)c6c5cc(OP(=O)(O)O)c5ccccc65)cc4c3)cc2c1
Drug metabolism [1]: Active | solubility at 0.75 h [2]: 19 µM (≈ 14.5 µg/mL) | solubility at 0.75 h [3]: 4700 µM (≈ 3590 µg/mL) | IC50 (Ramos [4]): 1.9 nM | IC50 [5]: 2.9 nM | IC50 (HL-60): 1.8 nM | IC50 (COLO 205): > 3 nM | IC50 (Ramos [6]): 0.08 nM | IC50 [7]: 0.03 nM | Drug metabolism [8]: Active | Drug metabolism [9]: Active | Drug metabolism [10]: Active | Drug metabolism [11]: Active | Drug metabolism [12]: Active | Drug metabolism [13]: Active | Drug metabolism [14]: Active | Drug metabolism [15]: Active | Drug metabolism [16]: Active | Drug metabolism [17]: Active | Drug metabolism [18]: Active | solubility [19]: Insoluble | solubility [20]: Insoluble | solubility [21]: Insoluble | solubility [22]: Insoluble | solubility [23]: Insoluble | solubility [24]: soluble | solubility [25]: soluble | Drug degradation [26]: 3% | Drug metabolism [27]: Active | Drug metabolism [28]: Active | Drug metabolism [29]: Active

CSSC(C)(C)CCC(=O)Nc1ccc2[nH]c(C(=O)Nc3ccc4[nH]c(C(=O)N5C[C@@H](CCl)c6c5cc(OP(=O)(O)O)c5ccccc65)cc4c3)cc2c1
Drug metabolism [1]: Active | solubility at 0.75 h [2]: 19 µM (≈ 15.3 µg/mL) | solubility at 0.75 h [3]: 4600 µM (≈ 3710 µg/mL) | IC50 (Ramos [4]): 2 nM | IC50 [5]: 2.8 nM | IC50 (HL-60): 1.9 nM | IC50 (COLO 205): > 3 nM | IC50 (Ramos [6]): 0.09 nM | IC50 [7]: 0.025 nM | Drug metabolism [8]: Active | Drug metabolism [9]: Active | Drug metabolism [10]: Active | Drug metabolism [11]: Active | Drug metabolism [12]: Active | Drug metabolism [13]: Active | Drug metabolism [14]: Active | Drug metabolism [15]: Active | Drug metabolism [16]: Active | Drug metabolism [17]: Active | Drug metabolism [18]: Active | solubility [19]: Insoluble | solubility [20]: Insoluble | solubility [21]: Insoluble | solubility [22]: Insoluble | solubility [23]: Insoluble | solubility [24]: soluble | solubility [25]: soluble | Drug degradation [26]: 3% | Drug metabolism [27]: Active | Drug metabolism [28]: Active | Drug metabolism [29]: Active

From ChEMBL document CHEMBL2157989, “Synthesis and biological evaluation of antibody conjugates of phosphate prodrugs of cytotoxic DNA alkylators for the targeted treatment of cancer” (J Med Chem, 2012)
